# In ChEMBL document CHEMBL2434965, “Lead optimization of an acylhydrazone scaffold possessing antiviral activity against Lassa virus” (Bioorg Med Chem Lett, 2013):
# The source made the active and inactive calls. No cut-off for these calls is given here.
# Test system: Sabia virus
# Assay: Antiviral activity against Sabia virus pseudotype containing viral envelope
# Assay type: functional
# Details: not given
# Outline: (§1)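 Lentivirus-based pseudotypes bearing arenavirus envelope glycoprotein. Each run used three or four replicates per concentration, typically 7 to 14 concentrations spaced 0.25 to 0.7 log apart, up to 50 µM. EC50 per experiment came from a four-parameter one-site dose-response fit. Values across experiments were averaged as geometric means, with relative standard error given as SD/√n relative to the mean.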
row,SMILES,EC50
1,C/C(=N\NC(=O)[C@@H]1C[C@H]1c1ccccc1)c1ccc(NC(=O)c2ccco2)cc1,130 nM

# Test system: Tacaribe virus
# Assay: Antiviral activity against Tacaribe virus pseudotype containing viral envelope
# Assay type: functional, organism-based
# Details: Mammarenavirus tacaribeense
# Outline: as §1
row,SMILES,EC50
1,C/C(=N\NC(=O)[C@@H]1C[C@H]1c1ccccc1)c1ccc(NC(=O)c2ccco2)cc1,630 nM

# Test system: Junin virus
# Assay: Antiviral activity against Junin virus pseudotype containing viral envelope
# Assay type: functional, organism-based
# Details: Mammarenavirus juninense
# Outline: as §1
row,SMILES,EC50
1,C/C(=N\NC(=O)[C@@H]1C[C@H]1c1ccccc1)c1ccc(NC(=O)c2ccco2)cc1,800 nM

# Test system: Lassa virus
# Assay: Antiviral activity against Lassa virus pseudotype containing envelope glycoprotein incorporated in lentivirus infected in human 293T/17 cells by luciferase reporter gene assay
# Assay type: functional, organism-based
# Details: Mammarenavirus lassaense, HEK-293T
# Outline: as §1
row,SMILES,EC50
1,C/C(=N\NC(=O)[C@@H]1C[C@H]1c1ccccc1)c1cccc(Br)c1 (relative stereo),56 nM
2,C/C(=N\NC(=O)[C@@H]1C[C@H]1c1ccccc1)c1ccc(Cl)c(Cl)c1 (relative stereo),72 nM
3,C/C(=N\NC(=O)[C@H]1C[C@@H]1c1ccccc1)c1ccc(NC(=O)c2ccco2)cc1 (relative stereo),0.34 nM
4,C/C(=N\NC(=O)[C@@H]1C[C@H]1c1ccc(C(C)(C)C)cc1)c1ccc(Cl)cc1 (relative stereo),6.6 nM
5,C/C(=N\NC(=O)[C@@H]1C[C@H]1c1ccccc1)c1ccc(NC(=O)C2CC2)cc1 (relative stereo),2.1 nM
6,C/C(=N\NC(=O)[C@@H]1C[C@H]1c1ccccc1)c1cccc(C)c1C (relative stereo),800 nM
7,C/C(=N\NC(=O)[C@@H]1C[C@H]1c1ccccc1)c1cccc(NC(=O)c2cccs2)c1 (relative stereo),6300 nM
8,C/C(=N\NC(=O)[C@@H]1C[C@H]1c1ccccc1)c1ccccc1 (relative stereo),47 nM
9,CC(=O)Nc1ccc(/C(C)=N/NC(=O)[C@@H]2C[C@H]2c2ccccc2)cc1 (relative stereo),2.6 nM
10,COc1cccc(/C(C)=N/NC(=O)C2CC2)c1,> 50000 nM
11,C/C(=N\NC(=O)[C@@H]1C[C@H]1c1ccccc1)c1ccc(C)cc1C (relative stereo),170 nM
12,C/C(=N\NC(=O)[C@@H]1C[C@H]1c1ccccc1)c1ccc(C)c(C)c1 (relative stereo),3.9 nM
13,C/C(=N\NC(=O)[C@@H]1C[C@H]1c1ccccc1)c1cccc(NC(=O)c2ccccc2F)c1 (relative stereo),9100 nM
14,C/C(=N\NC(=O)[C@@H]1C[C@H]1c1ccccc1)c1cccc(O)c1 (relative stereo),94 nM
15,C/C(=N\NC(=O)[C@@H]1C[C@H]1c1ccccc1)c1ccc(NC(=O)c2ccco2)cc1,0.34 nM
16,C/C(=N\NC(=O)[C@@H]1C[C@H]1c1ccccc1)c1ccc([N+](=O)[O-])cc1 (relative stereo),62 nM
17,C/C(=N\NC(=O)[C@@H]1C[C@H]1c1ccccc1)c1ccc(C)cc1 (relative stereo),9 nM

row,SMILES,EC50
1,C/C(=N\NC(=O)[C@@H]1C[C@H]1c1ccccc1)c1ccc(Br)cc1 (relative stereo),470 nM
2,C/C(=N\NC(=O)[C@@H]1C[C@H]1c1ccccc1)c1ccc(F)cc1 (relative stereo),52 nM
3,C/C(=N\NC(=O)[C@@H]1C[C@H]1c1ccccc1)c1cccc([N+](=O)[O-])c1 (relative stereo),250 nM
4,C/C(=N\NC(=O)[C@@H]1C[C@H]1c1ccccc1)c1ccc(C2CCCCC2)cc1 (relative stereo),24 nM
5,C/C(=N\NC(=O)[C@@H]1C[C@H]1c1ccc(C(C)(C)C)cc1)c1ccc(F)cc1 (relative stereo),16 nM
6,C/C(=N\NC(=O)[C@@H]1C[C@H]1c1ccccc1)c1ccccc1Cl (relative stereo),320 nM
7,C/C(=N\NC(=O)[C@@H]1C[C@H]1c1ccccc1)c1ccc(O)cc1 (relative stereo),2.3 nM
8,C/C(=N\NC(=O)[C@@H]1C[C@H]1c1ccccc1)c1ccc(Cl)cc1 (relative stereo),20 nM
9,C/C(=N\NC(=O)[C@@H]1C[C@H]1c1ccc(C(C)(C)C)cc1)c1ccccc1 (relative stereo),15 nM
10,C/C(=N\NC(=O)[C@@H]1C[C@H]1c1ccccc1)c1ccccc1O (relative stereo),570 nM
11,COc1ccc(/C(C)=N/NC(=O)[C@@H]2C[C@H]2c2ccccc2)cc1 (relative stereo),4 nM
12,C/C(=N\NC(=O)[C@@H]1C[C@H]1c1ccccc1)c1ccc(-c2ccccc2)cc1 (relative stereo),1.3 nM
13,COc1ccc(/C(C)=N/NC(=O)[C@@H]2C[C@H]2c2ccccc2)cc1OC (relative stereo),450 nM
14,C/C(=N\NC(=O)[C@@H]1C[C@H]1c1ccccc1)c1ccc(NC(=O)c2ccc(Cl)s2)cc1 (relative stereo),0.95 nM
15,C/C(=N\NC(=O)[C@@H]1C[C@H]1c1ccccc1)c1cccc(C)c1 (relative stereo),58 nM
16,COc1cccc(/C(C)=N/NC(=O)[C@@H]2C[C@H]2c2ccccc2)c1 (relative stereo),42 nM
17,C/C(=N\NC(=O)[C@@H]1C[C@H]1c1ccc(C(C)(C)C)cc1)c1cccc(NC(=O)c2ccccc2F)c1 (relative stereo),770 nM

# Test system: Guanarito virus
# Assay: Antiviral activity against Guanarito virus pseudotype containing viral envelope
# Assay type: functional
# Details: Mammarenavirus guanaritoense
# Outline: as §1
row,SMILES,EC50
1,C/C(=N\NC(=O)[C@@H]1C[C@H]1c1ccccc1)c1ccc(NC(=O)c2ccco2)cc1,120 nM

# Test system: Lassa virus
# Assay: Antiviral activity against Lassa virus by plaque reduction assay
# Assay type: functional, organism-based
# Details: Mammarenavirus lassaense
row,SMILES,Activity
1,C/C(=N\NC(=O)[C@@H]1C[C@H]1c1ccccc1)c1ccc(NC(=O)c2ccco2)cc1,Active

# Test system: Machupo mammarenavirus
# Assay: Antiviral activity against Machupo virus pseudotype containing viral envelope
# Assay type: functional
# Details: Mammarenavirus machupoense
# Outline: as §1
row,SMILES,EC50
1,C/C(=N\NC(=O)[C@@H]1C[C@H]1c1ccccc1)c1ccc(NC(=O)c2ccco2)cc1,730 nM
